Arbovirus inh – antivirals against arbovirus infection; arbovirus infection cell-based antiviral screen; inhibition, % at 10 µM; actives 0.37% (n = 200,000); AID 1251; in the data active = inhibition above about 30%
Wee1 stabilizer – blocks degradation of human Wee1 kinase. HeLa Luc-Wee1K328M stability, luciferase luminescence; 100% = proteasome inhibitor MG132 effect. reporter increase, % at 5 µM. actives 1.2% (n = 220,000);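 active = activation above the mean of all tested compounds plus 3 SD, set per screening run, cut at about 8.8% in these data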;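 also: cells exposed to compound for 20 h before luminescence read; 0% = DMSO alone and 100% = MG132 at 30 µM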
PKD1 kinase inh – PKD1 (human) kinase inhibition; Q15139; PKD1 kinase fluorescence polarization assay; inhibition, % (test concentration not listed); actives 0.056% (n = 200,000); AID 797
Rad51 HR inh – blocks human Rad51 in homologous recombination; Q06609; hRad51 DNA strand exchange, fluorescence dequenching; inhibition, % at 10 µM; actives 0.085% (n = 200,000); AID 1385;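 active = inhibition above 40% at the single screening dose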;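 also: 0% = DMSO control wells and 100% = blanks with heterologous ssDNA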
Target sequence (Q06609 whole entry, looked up): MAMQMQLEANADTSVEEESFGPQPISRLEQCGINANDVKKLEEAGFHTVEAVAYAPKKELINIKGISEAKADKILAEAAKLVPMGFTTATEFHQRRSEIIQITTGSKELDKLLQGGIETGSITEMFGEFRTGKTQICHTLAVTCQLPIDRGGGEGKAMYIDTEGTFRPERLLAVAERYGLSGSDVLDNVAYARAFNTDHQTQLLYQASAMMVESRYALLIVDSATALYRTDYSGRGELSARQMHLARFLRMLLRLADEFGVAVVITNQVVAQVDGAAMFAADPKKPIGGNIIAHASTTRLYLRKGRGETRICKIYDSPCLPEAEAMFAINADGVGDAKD
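Material: hRad51 filaments on single-stranded DNA; Reagent: Donor/quencher-labelled 47-bp dsDNA substrate; Compound: 10 µM final, single point; Schedule: 37 °C 15-min filament assembly, 30-min compound preincubation, 15-min exchange; Technique: FRET fluorescence, excitation 485 nm, emission 520 nm; Benchmarks: control wells and blank wells on each plate.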
CHOP inh – blocks CHOP induction under ER stress; AID 2732; actives 3.8% (n = 220,000); inhibition, % at 10 µM; CHO-K1 CHOP-promoter luciferase, tunicamycin-induced, 15-18 h;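 active = compounds that reduced the stress-induced luciferase reporter signal by more than about 70% of percent inhibition, limit read from the data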;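 also: 0% = tunicamycin plus vehicle and 100% = wells without tunicamycin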
L major viab – reduces viability of Leishmania major promastigotes; resazurin fluorescence viability; inhibition, % at 10 µM; actives 9% (n = 200,000);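 also: promastigotes grown with compound for 44 hours at 28 °C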
* hit, by the source's call. Compounds with a hit are over-represented: about 12% of the library has one in this group of screens. Rule as the data show it, unless noted: active = inhibition above about 50%; inactive = the rest.

What do the screens show for `CCn1ccc2cc(OC)ccc2c1=S`?
Arbovirus inh: -8.3; Wee1 stabilizer: -1.4; PKD1 kinase inh: -11.6; Rad51 HR inh: 5.2; CHOP inh: -1.4; L major viab: -3.1

What do the screens show for `Cc1ccsc1C1CC(=O)OC2=C1C(=O)CC(C)(C)C2` (stereo unspecified)?
Arbovirus inh: -1.0; Wee1 stabilizer: 6.2; PKD1 kinase inh: 12.6; CHOP inh: -27.5; L major viab: 1.9

Results for CC(=O)Nc1ccc(CN2CCCC(C(=O)c3ccc(C(F)(F)F)cc3)C2)cc1 (stereo unspecified) ?
Arbovirus inh: -13.2; Wee1 stabilizer: 3.1; PKD1 kinase inh: 0.4; CHOP inh: -5.0; L major viab: 82.2*

Results for CCCC1(c2ccccc2)NC(=O)N(CC(=O)Nc2sc(-c3ccccc3)cc2C(=O)OCC)C1=O (stereo unspecified) ?
Arbovirus inh: -14.4; Wee1 stabilizer: 0.8; PKD1 kinase inh: -3.4; Rad51 HR inh: -3.5; CHOP inh: 85.2*; L major viab: -3.5

What do the screens show for `C/C=C\C(=O)Nc1cccc(C2=NOC3(C2)C[C@@H](C(N)=O)N(C(=O)c2ccc(OC)cc2)C3)c1` (stereo partly specified)?
Rad51 HR inh: -2.5; CHOP inh: -0.7

How did O=C(Nc1nnc(Cc2ccc([N+](=O)[O-])cc2)s1)Nc1ccccc1F do in these assays?
Arbovirus inh: 3.1; Wee1 stabilizer: 1.6; PKD1 kinase inh: -9.0; Rad51 HR inh: -15.0; CHOP inh: 74.5*; L major viab: -8.9

Results for Cc1cc(C)n(-c2nc(SCCN(C)C)c3c4c(sc3n2)CCCC4)n1 ?
Arbovirus inh: -31.2; Wee1 stabilizer: -2.0; PKD1 kinase inh: -4.0; Rad51 HR inh: -7.8; CHOP inh: 44.0; L major viab: 100.5*

Results for Cc1ccc2oc(Nc3nc(-c4ccccc4)cc(=O)[nH]3)nc2c1 ?
Arbovirus inh: -11.4; Wee1 stabilizer: -2.8; PKD1 kinase inh: 5.8; Rad51 HR inh: 0.6; CHOP inh: 101.1*; L major viab: 98.3*

How did CSC1=NC(C)(C)C=C(/C=C/c2ccc(Cl)cc2Cl)N1 do in these assays?
Arbovirus inh: -33.3; Wee1 stabilizer: 0.1; PKD1 kinase inh: -6.4; Rad51 HR inh: -6.1; CHOP inh: -25.0; L major viab: 71.7*

Results for COc1ccc(-c2nn(-c3ccccc3)cc2C(=O)OCC(=O)c2ccc(C)c([N+](=O)[O-])c2)cc1 ?
Arbovirus inh: 4.2; Wee1 stabilizer: 1.7; PKD1 kinase inh: -1.3; CHOP inh: 87.4*; L major viab: 46.2

How did CSc1ccc(C(=O)C2CCCN(C(=O)Cc3nonc3C)C2)cc1 (stereo unspecified) do in these assays?
Arbovirus inh: 2.0; Wee1 stabilizer: 2.0; PKD1 kinase inh: 0.8; CHOP inh: 33.4; L major viab: 0.0

How did Cc1[nH]n(-c2ccccc2)c(=O)c1N=Nc1cccc(S(=O)(=O)N2CCOCC2)c1 do in these assays?
Arbovirus inh: -8.8; Wee1 stabilizer: 1.7; PKD1 kinase inh: 8.0; Rad51 HR inh: 7.9; CHOP inh: 3.6; L major viab: 50.0

How did Cc1cc(C)cc(-n2c(C)cc(C(=S)N3CCOCC3)c2C)c1 do in these assays?
Arbovirus inh: -4.6; Wee1 stabilizer: 1.1; PKD1 kinase inh: -5.4; CHOP inh: 34.7; L major viab: 55.4*

Results for O=C(Nc1cccc(Cl)c1)N(CCN1CCOCC1)Cc1ccccc1F ?
Arbovirus inh: 7.4; Wee1 stabilizer: 1.0; PKD1 kinase inh: -1.1; Rad51 HR inh: 4.1; CHOP inh: 29.0; L major viab: 1.4

How did COCOc1ccc(C2CC(=O)c3c(OCOC)cc(OCOC)cc3O2)cc1 (stereo unspecified) do in these assays?
Rad51 HR inh: 0.9

Results for CC1CN(S(=O)(=O)c2cccc(C(=O)Nc3ccc(S(=O)(=O)Nc4ncccn4)cc3)c2)CC(C)O1 (stereo unspecified) ?
Arbovirus inh: 0.6; Wee1 stabilizer: 3.5; PKD1 kinase inh: -5.4; Rad51 HR inh: -1.5; CHOP inh: 15.7; L major viab: 1.1

What do the screens show for `CCCCn1cnc(C(=O)OCC)c1N`?
Arbovirus inh: 0.1; Wee1 stabilizer: 0.7; PKD1 kinase inh: -12.8; Rad51 HR inh: 22.8; CHOP inh: 11.8; L major viab: -3.3

How did Cc1ccc(NC(=O)NNC(=O)c2cccs2)cc1 do in these assays?
Arbovirus inh: 4.2; Wee1 stabilizer: -2.1; PKD1 kinase inh: 3.8; Rad51 HR inh: -6.0; CHOP inh: -13.4; L major viab: -4.5

What do the screens show for `COc1ccc2sc(/C=C/c3ccccc3O)[n+](C)c2c1`?
Arbovirus inh: 2.4; Wee1 stabilizer: -1.6; PKD1 kinase inh: -4.4; Rad51 HR inh: -77.9; CHOP inh: -13.1; L major viab: 92.4*

Results for CC1CCc2c(nc3sc4c(c3c2N)CCCC4)C1 (stereo unspecified) ?
Arbovirus inh: 12.8; Wee1 stabilizer: 0.9; PKD1 kinase inh: -4.6; CHOP inh: 22.6; L major viab: 97.4*

How did CCOC(=O)c1c(-c2ccccc2Cl)csc1NC(=O)c1cc(S(=O)(=O)N2CCOCC2)ccc1C do in these assays?
Arbovirus inh: -3.4; Wee1 stabilizer: -1.1; PKD1 kinase inh: -11.3; Rad51 HR inh: 4.4; CHOP inh: 29.4; L major viab: 82.6*

What do the screens show for `N=c1c2c(ncn1Cc1ccco1)Oc1cc(O)ccc1C2c1ccccc1` (stereo unspecified)?
Wee1 stabilizer: 3.8; Rad51 HR inh: -96.6; CHOP inh: 30.2

How did O=C1CCCN1CCCN=c1c([N+](=O)[O-])nn(-c2ccc(Cl)cc2)n1O do in these assays?
Arbovirus inh: -29.1; Wee1 stabilizer: -1.1; PKD1 kinase inh: -3.8; Rad51 HR inh: -16.8; CHOP inh: 7.8; L major viab: 73.0*

Results for O=C(N/N=C/c1ccc([N+](=O)[O-])cc1)c1cc(C2CC2)nc2ccccc12 ?
Wee1 stabilizer: -0.7; Rad51 HR inh: -3.0; CHOP inh: 42.3

How did Cc1ccc(S(=O)(=O)NC2(C(F)(F)F)C(=O)Nc3c2c(=O)[nH]c(=O)n3-c2ccccc2)cc1 (stereo unspecified) do in these assays?
Arbovirus inh: 1.4; Wee1 stabilizer: -1.2; PKD1 kinase inh: -11.6; Rad51 HR inh: 1.7; CHOP inh: -3.1; L major viab: 72.4*

How did CCCCN1CC2=C(C1=O)C(c1ccc(O)cc1)NC(=O)N2C (stereo unspecified) do in these assays?
Arbovirus inh: -1.0; Wee1 stabilizer: 0.6; PKD1 kinase inh: -0.4; Rad51 HR inh: 11.1; CHOP inh: -7.5; L major viab: -0.6

Results for COc1ccc(OC)c(Cc2nnc(CCC(=O)NC3C4CC5CC(C4)CC3C5)o2)c1 (stereo unspecified) ?
Arbovirus inh: -10.2; Wee1 stabilizer: 2.0; PKD1 kinase inh: 1.0; Rad51 HR inh: -4.8; CHOP inh: -1.5; L major viab: 13.1

Results for CCOC(=O)c1oc2ccc(CNC3CCCCC3)c(Cl)c2c1C ?
Arbovirus inh: -20.2; Wee1 stabilizer: -0.6; PKD1 kinase inh: -3.9; Rad51 HR inh: 8.3; CHOP inh: 26.9; L major viab: 95.8*
